The values below come from article PMC2758331 (Biochemistry, 2009).

A value given as a limit tells only on which side of the number the result lay.

For test [1], the target named is T1, mDia1-FH2 (Mus musculus, UniProt O08808). The test can be described thus: pyrene-actin polymerization assay, actin assembly by mDia1-FH2. In kind it is biochemical. An outline of the steps:
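Recombinant mouse mDia1 FH2 domain (aa 748–1175) at 2.5 nM with 4 μM actin (5% pyrene-labelled), across a range of test compound concentrations. Polymerization followed by pyrene fluorescence (emission 410 nm). Signal corrected for quenching by the test compound. Dose-response curves calculated from the polymerization curves give IC50 and Hill coefficient.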

The target in the next test is actin (Oryctolagus cuniculus, UniProt P68135). Kind of test: spontaneous polymerization of actin alone. In kind it is biochemical. Particulars: concentrations up to 50 μM.
The target in the next test is mDia2-FH2 (Mus musculus, UniProt Q9Z207). Kind of test: pyrene-actin polymerization assay, actin assembly by mDia2-FH2. The format is biochemical. Particulars: potency and Hill coefficients. The procedure, abridged:
(§1)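 Pyrene-actin polymerization (emission read at 410 nm) driven by 2.5 nM mDia2-FH2, 20 nM INF2-(FH1-FH2) or 200 nM FRL1-(FH1-FH2), with the test compound titrated. Fluorescence corrected for compound quenching. Dose-response curves derived from the polymerization traces give IC50 and Hill coefficient.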

Test [2] concerns the target T2, mDia3-FH2 (Mus musculus, UniProt O70566). Kind of test: pyrene-actin polymerization assay, actin assembly by mDia3-FH2. Particulars: at any concentration tested. In kind it is biochemical. The procedure, abridged: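 Pyrene-actin polymerization (emission 410 nm) with mDia3-FH2 in two formats: 10 nM mDia3-FH2 in test compound titrations for dose-response curves (IC50, Hill coefficient), and 2.5 nM mDia3-FH2 with or without 50 μM test compound. Fluorescence corrected for compound quenching.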

The target in a further test is T3, FRL1-(FH1-FH2) (Mus musculus, UniProt Q9JL26).
T3 sequence (Q9JL26 627-1018 limits assumed): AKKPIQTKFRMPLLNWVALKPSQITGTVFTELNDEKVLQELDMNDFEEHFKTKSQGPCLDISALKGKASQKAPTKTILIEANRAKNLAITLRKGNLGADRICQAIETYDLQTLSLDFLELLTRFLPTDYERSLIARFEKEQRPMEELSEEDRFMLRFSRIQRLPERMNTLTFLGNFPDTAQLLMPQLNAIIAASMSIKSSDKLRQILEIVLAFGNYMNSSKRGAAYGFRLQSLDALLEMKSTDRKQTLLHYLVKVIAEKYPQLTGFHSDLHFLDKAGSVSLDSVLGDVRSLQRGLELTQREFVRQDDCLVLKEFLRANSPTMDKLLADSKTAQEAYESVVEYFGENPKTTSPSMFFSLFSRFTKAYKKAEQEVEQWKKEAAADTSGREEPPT
The test can be described thus: pyrene-actin polymerization assay, actin assembly by FRL1. In kind it is biochemical. Particulars: at 50 μM. The procedure, abridged:
as §1

A further test deals with INF2-(FH1-FH2) (Mus musculus, UniProt Q0GNC1). Kind of test: pyrene-actin polymerization assay, actin assembly by INF2. In kind it is biochemical. Particulars: at saturating concentrations. An outline of the steps: as §1
In test [3] the target is T1, mDia1-FH2. Kind of test: equilibrium dialysis, direct binding to mDia1-FH2.
Test [4] addresses T2, mDia3-FH2. The test can be described thus: equilibrium dialysis, direct binding to mDia3-FH2.

T1 sequence (O08808 748-1175): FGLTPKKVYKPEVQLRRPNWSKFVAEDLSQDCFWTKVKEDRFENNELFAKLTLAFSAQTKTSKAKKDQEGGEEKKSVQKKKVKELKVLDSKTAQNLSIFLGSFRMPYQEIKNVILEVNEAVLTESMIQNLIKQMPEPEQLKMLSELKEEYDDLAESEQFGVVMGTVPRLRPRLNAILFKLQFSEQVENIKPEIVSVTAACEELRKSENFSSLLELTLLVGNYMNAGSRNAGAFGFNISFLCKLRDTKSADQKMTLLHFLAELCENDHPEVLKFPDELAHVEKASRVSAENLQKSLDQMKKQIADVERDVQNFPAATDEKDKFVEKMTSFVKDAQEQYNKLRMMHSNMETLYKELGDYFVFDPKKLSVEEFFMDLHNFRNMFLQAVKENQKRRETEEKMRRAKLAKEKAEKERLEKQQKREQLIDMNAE
T2 sequence (O70566 625-1025 limits assumed): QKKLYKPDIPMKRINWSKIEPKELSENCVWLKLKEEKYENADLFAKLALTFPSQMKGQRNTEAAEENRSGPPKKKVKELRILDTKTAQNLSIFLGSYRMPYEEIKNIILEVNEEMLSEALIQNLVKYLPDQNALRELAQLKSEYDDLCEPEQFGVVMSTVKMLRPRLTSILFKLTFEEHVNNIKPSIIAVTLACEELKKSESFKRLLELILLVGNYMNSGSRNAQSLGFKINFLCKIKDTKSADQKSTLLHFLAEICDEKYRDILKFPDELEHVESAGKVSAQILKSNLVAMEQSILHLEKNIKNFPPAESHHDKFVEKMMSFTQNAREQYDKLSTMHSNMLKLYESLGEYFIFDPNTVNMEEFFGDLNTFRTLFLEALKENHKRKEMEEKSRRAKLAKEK
Chain of mDia2-FH2 (Q9Z207 615-1013 limits assumed): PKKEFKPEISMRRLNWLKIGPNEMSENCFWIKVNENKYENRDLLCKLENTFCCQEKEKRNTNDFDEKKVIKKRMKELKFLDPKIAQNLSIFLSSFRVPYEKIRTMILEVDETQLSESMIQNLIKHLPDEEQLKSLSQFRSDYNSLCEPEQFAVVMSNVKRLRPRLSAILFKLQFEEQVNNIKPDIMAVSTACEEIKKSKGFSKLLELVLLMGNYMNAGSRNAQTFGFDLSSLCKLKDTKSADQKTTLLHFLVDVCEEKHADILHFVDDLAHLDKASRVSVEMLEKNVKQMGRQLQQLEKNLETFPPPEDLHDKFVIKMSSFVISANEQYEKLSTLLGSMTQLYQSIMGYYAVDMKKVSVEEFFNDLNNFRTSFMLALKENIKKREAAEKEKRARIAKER
Chain of INF2-(FH1-FH2) (Q0GNC1 589-979 limits assumed): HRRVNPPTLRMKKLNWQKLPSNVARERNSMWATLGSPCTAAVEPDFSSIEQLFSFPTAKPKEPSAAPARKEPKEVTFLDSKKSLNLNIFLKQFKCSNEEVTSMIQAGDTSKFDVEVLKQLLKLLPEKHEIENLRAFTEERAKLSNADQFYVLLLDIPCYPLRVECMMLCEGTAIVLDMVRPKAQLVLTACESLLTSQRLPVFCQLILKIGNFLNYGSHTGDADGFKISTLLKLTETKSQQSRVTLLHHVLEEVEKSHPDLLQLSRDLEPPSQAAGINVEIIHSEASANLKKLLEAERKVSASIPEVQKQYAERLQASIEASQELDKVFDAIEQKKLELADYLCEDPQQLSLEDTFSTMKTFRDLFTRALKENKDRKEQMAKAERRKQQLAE

`O=S(=O)(O)c1cc(O)c2c(N=Nc3c(S(=O)(=O)O)cc4cc(S(=O)(=O)O)cc(O)c4c3O)cc(S(=O)(=O)O)cc2c1` [compound 1, 2-(8-hydroxy-3,6-disulfo-1-naphthylazo)-1,8-dihydroxy-naphthalene-3,6-disulfonic acid]: on mDia1-FH2 [1], the “Hill coefficient, inhibition of actin assembly by mDia1-FH2” value came to 2.4 and the IC50 is 490 nM. At actin, the “inhibitory effect toward polymerization of actin alone” value is listed as “Neither 1 nor 2 shows any inhibitory effect”.

For the compound `Nc1ccc(Br)cc1-c1nc2ccccc2[nH]c1=O` [compound 2, 3-(2-amino-5-bromophenyl)-1H-quinoxalin-2-one], on mDia1-FH2 [1], the “Hill coefficient, inhibition of actin assembly by mDia1-FH2” value was 7.6 and the half-maximal inhibitory concentration (IC50) worked out at 2100 nM. In addition, on mDia2-FH2, the “inhibition of filament assembly by mDia2-FH2 compared with mDia1-FH2 (in words)” value was “comparable”. In addition, on mDia3-FH2 [2], the “inhibitory activity toward actin assembly by mDia3-FH2 (in words)” value is given as “no inhibitory activity”. Also, the “inhibition of FRL1” value at FRL1-(FH1-FH2) is given as “incomplete”. At INF2-(FH1-FH2), the “maximal inhibition of INF2 activity” value is on record as no more than 75%. Also, on actin, the “inhibitory effect toward polymerization of actin alone” value is “Neither 1 nor 2 shows any inhibitory effect”. Besides, the “binding to mDia1-FH2 by equilibrium dialysis” value at mDia1-FH2 [3] is reported as “effectively retained 2 in a dose-dependent manner”. Further, the “binding to mDia3-FH2 by equilibrium dialysis” value at mDia3-FH2 [4] is recorded as “no binding”.
